Experimental data from paper PMC7003739 (Clinical Pharmacology in Drug Development, 2019).
Marks after values point to notes of the source that are not given here.

Legend:
[1] = Plasma PK after single oral doses; format: in vivo, human; settings: for AUCinf, arithmetic mean (SD) / AUCinf, geometric mean (%CV) / Cmax, arithmetic mean (SD) / Cmax, geometric mean (%CV) / tmax, median (range) / t½, arithmetic mean (SD): n=6; for tmax, J‐W difference of median: Japanese‐Western
In short: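 Healthy Japanese and Western volunteers took single oral doses of 1, 5 and 30 mg or placebo with 240 mL water on days 1, 4 and 7, with a 2-day washout. Heparinized blood was taken predose and at 0.25–48 h, centrifuged within 30 min at 4°C, and the plasma frozen at –20°C. Assay was LC-MS/MS (0.100–350 ng/mL), with values below the quantification limit set to zero. Japanese/Western geometric mean ratios came from log-scale ANOVA.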

Urinary PK = format: in vivo, human; settings: for Ae6, arithmetic mean (SD) / Ae12, arithmetic mean (SD) / Ae24%, arithmetic mean (SD) / CLR, arithmetic mean (SD) / CLR, geometric mean (%CV) / CLR, median: Cohort A
[2] = Plasma PK after single and multiple doses; format: in vivo, human; settings: Japanese, Cohort B; for AUCτ, arithmetic mean (SD) / AUCτ, geometric mean (%CV): τ 12 hours
Safety and tolerability = format: in vivo, human
In short: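 Healthy Japanese volunteers (Cohort B) were randomised 3:1 to a single oral 15 mg test compound dose or matching placebo on day 1, then 15 mg BID for 5 days (single dose on the last day) or placebo. Adverse events (intensity and treatment relatedness), clinical observations and vital signs were monitored throughout. ECG was done at specified post-dose times. Physical examination was on day 0 and 72 h after the final dose.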

[3] = humans; cited from earlier work
[4] = 15 mg BID over 14 days, healthy volunteers; cited from earlier work
[5] = Japanese, single oral 1 mg, Cohort A
[6] = Japanese, single oral 5 mg, Cohort A
[7] = Japanese, single oral 30 mg, Cohort A
[8] = Western, single oral 1 mg, Cohort A
[9] = Western, single oral 5 mg, Cohort A
[10] = Western, single oral 30 mg, Cohort A
[11] = Japanese, Cohort B, single 15 mg dose
[12] = Japanese, single oral 1 mg, n=6
[13] = Japanese, single oral 5 mg, n=5
[14] = Japanese, single oral 5 mg, n=6
[15] = Japanese, single oral 30 mg, n=6
[16] = Western, single oral 30 mg, n=6
[17] = day 8 multiple dose 15 mg BID for 5 days, n=6
[18] = Cohort B Japanese, 15 mg BID, N=6

C[C@@H]1CCN(C(=O)CC#N)C[C@@H]1N(C)c1ncnc2[nH]ccc12 [tofacitinib]
differences in systemic exposure (Cmax, AUCinf) between Japanese and Western volunteers ([1]; 1, 5, 30 mg single doses, analysis of variance): No significant differences | AUCinf, arithmetic mean (SD) [1, 5]: 22.8 (6.37) ng ⋅ h/mL | AUCinf, geometric mean (%CV) [1, 5]: 22.0 (28) ng ⋅ h/mL | Cmax, arithmetic mean (SD) [1, 5]: 7.38 (1.05) ng/mL | Cmax, geometric mean (%CV) [1, 5]: 7.32 (14) ng/mL | tmax, median (range) [1, 5]: 0.75 (0.50‐2.00) h | t½, arithmetic mean (SD) [1, 5]: 1.96 (0.240) h | AUCinf, arithmetic mean (SD) [1, 6]: 114 (25.5) ng ⋅ h/mL | AUCinf, geometric mean (%CV) [1, 6]: 111 (22) ng ⋅ h/mL | Cmax, arithmetic mean (SD) [1, 6]: 43.1 (15.0) ng/mL | Cmax, geometric mean (%CV) [1, 6]: 41.3 (35) ng/mL | tmax, median (range) [1, 6]: 0.50 (0.50‐1.00) h | t½, arithmetic mean (SD) [1, 6]: 2.49 (0.570) h | AUCinf, arithmetic mean (SD) [1, 7]: 775 (203) ng ⋅ h/mL | AUCinf, geometric mean (%CV) [1, 7]: 754 (26) ng ⋅ h/mL | Cmax, arithmetic mean (SD) [1, 7]: 324 (82.7) ng/mL | Cmax, geometric mean (%CV) [1, 7]: 315 (25) ng/mL | tmax, median (range) [1, 7]: 0.50 (0.50‐1.00) h | t½, arithmetic mean (SD) [1, 7]: 3.14 (0.497) h | tmax, J‐W difference of median ([1]; single oral 1 mg, Cohort A): 0.00 h | tmax, J‐W difference of median ([1]; single oral 5 mg, Cohort A): 0.00 h | tmax, J‐W difference of median ([1]; single oral 30 mg, Cohort A): 0.00 h | AUCinf, arithmetic mean (SD) [1, 8]: 22.9 (2.52) ng ⋅ h/mL | AUCinf, geometric mean (%CV) [1, 8]: 22.8 (11) ng ⋅ h/mL | Cmax, arithmetic mean (SD) [1, 8]: 7.53 (1.69) ng/mL | Cmax, geometric mean (%CV) [1, 8]: 7.36 (22) ng/mL | tmax, median (range) [1, 8]: 0.75 (0.50‐1.00) h | t½, arithmetic mean (SD) [1, 8]: 2.14 (0.210) h | AUCinf, arithmetic mean (SD) [1, 9]: 120 (16.8) ng ⋅ h/mL | AUCinf, geometric mean (%CV) [1, 9]: 119 (14) ng ⋅ h/mL | Cmax, arithmetic mean (SD) [1, 9]: 36.0 (9.78) ng/mL | Cmax, geometric mean (%CV) [1, 9]: 34.9 (27) ng/mL | tmax, median (range) [1, 9]: 0.50 (0.50‐2.00) h | t½, arithmetic mean (SD) [1, 9]: 2.85 (0.691) h | AUCinf, arithmetic mean (SD) [1, 10]: 797 (131) ng ⋅ h/mL | AUCinf, geometric mean (%CV) [1, 10]: 788 (16) ng ⋅ h/mL | Cmax, arithmetic mean (SD) [1, 10]: 269 (47.9) ng/mL | Cmax, geometric mean (%CV) [1, 10]: 265 (18) ng/mL | tmax, median (range) [1, 10]: 0.50 (0.50‐1.00) h | t½, arithmetic mean (SD) [1, 10]: 3.50 (0.349) h | geometric mean Cmax in Japanese higher than in Western volunteers ([1]; single 5 and 30 mg doses, Cohort A): approximately 19% | increase of systemic exposure with dose ([1]; single oral doses 1, 5, 30 mg): approximately dose‐proportional | CLR reduction after multiple‐dose vs single‐dose administration, average (Urinary PK; Japanese, Cohort B, 15 mg): 24% | CLR, geometric mean [SD] (Urinary PK; Japanese, Cohort B, multiple dose 15 mg BID): 120 mL/min | Ae24%, arithmetic mean (SD) percentage of unchanged tofacitinib excreted in urine 24 hours after dose (Urinary PK; [11]): 27.1% | CLR, geometric mean [SD] (Urinary PK; [11]): 158 mL/min | Mean CLR decrease with increasing dose (Urinary PK; Japanese, single doses 1 to 30 mg (162 to 148 mL/min)): 8.6% | Ae6, arithmetic mean (SD) (Urinary PK; [12]): 0.191 (0.0469) mg | Ae12, arithmetic mean (SD) (Urinary PK; [12]): 0.215 (0.0527) mg | Ae24%, arithmetic mean (SD) (Urinary PK; [12]): 22.0% | CLR, arithmetic mean (SD) (Urinary PK; [12]): 166 (45.2) mL/min | CLR, geometric mean (%CV) (Urinary PK; [12]): 162 (27) mL/min | CLR, median (Urinary PK; [12]): 144 mL/min | Ae24%, arithmetic mean (SD) (Urinary PK; Japanese, single oral 1 mg, n=6, listed as Tofacitinib): 22.0 (5.34) % | Ae12, arithmetic mean (SD) (Urinary PK; [13]): 0.995 ^c (0.367) mg | Ae24%, arithmetic mean (SD) (Urinary PK; [13]): 20.4% | CLR, geometric mean (%CV) (Urinary PK; [13]): 134 ^c (25) mL/min | Ae24%, arithmetic mean (SD) (Urinary PK; Japanese, single oral 5 mg, n=5, listed as Tofacitinib): 20.4 ^c (7.51) % | Ae6, arithmetic mean (SD) (Urinary PK; [14]): 0.890 (0.327) mg | CLR, arithmetic mean (SD) (Urinary PK; [14]): 137 (33.8) mL/min | CLR, median (Urinary PK; [14]): 136 mL/min | Ae6, arithmetic mean (SD) (Urinary PK; [15]): 5.59 (0.832) mg | Ae12, arithmetic mean (SD) (Urinary PK; [15]): 6.46 (0.791) mg | Ae24%, arithmetic mean (SD) (Urinary PK; [15]): 22.5% | CLR, arithmetic mean (SD) (Urinary PK; [15]): 153 (41.8) mL/min | CLR, geometric mean (%CV) (Urinary PK; [15]): 148 (27) mL/min | CLR, median (Urinary PK; [15]): 149 mL/min | Ae24%, arithmetic mean (SD) (Urinary PK; Japanese, single oral 30 mg, n=6, listed as Tofacitinib): 22.5 (3.00) % | Mean CLR decrease with increasing dose (Urinary PK; Western, single doses 1 to 30 mg (160 to 124 mL/min)): 22.5% | Ae24%, arithmetic mean (SD) (Urinary PK; Western, single oral 1 mg, n=5): 21.2% | CLR, geometric mean (%CV) (Urinary PK; Western, single oral 1 mg, n=5): 160 ^c (11) mL/min | Ae24%, arithmetic mean (SD) (Urinary PK; Western, single oral 1 mg, n=5, listed as Tofacitinib): 21.2 ^c (0.865) % | Ae6, arithmetic mean (SD) (Urinary PK; Western, single oral 1 mg, n=6): 0.169 (0.0128) mg | Ae12, arithmetic mean (SD) (Urinary PK; Western, single oral 1 mg, n=6): 0.199 (0.0127) mg | CLR, arithmetic mean (SD) (Urinary PK; Western, single oral 1 mg, n=6): 161 (17.7) mL/min | CLR, median (Urinary PK; Western, single oral 1 mg, n=6): 158 mL/min | Ae12, arithmetic mean (SD) (Urinary PK; Western, single oral 5 mg, n=5): 0.919 ^c (0.265) mg | Ae24%, arithmetic mean (SD) (Urinary PK; Western, single oral 5 mg, n=5): 19.9% | CLR, geometric mean (%CV) (Urinary PK; Western, single oral 5 mg, n=5): 136 ^c (29) mL/min | Ae24%, arithmetic mean (SD) (Urinary PK; Western, single oral 5 mg, n=5, listed as Tofacitinib): 19.9 ^c (5.15) % | Ae6, arithmetic mean (SD) (Urinary PK; Western, single oral 5 mg, n=6): 0.744 (0.224) mg | CLR, arithmetic mean (SD) (Urinary PK; Western, single oral 5 mg, n=6): 141 (40.6) mL/min | CLR, median (Urinary PK; Western, single oral 5 mg, n=6): 148 mL/min | Ae6, arithmetic mean (SD) (Urinary PK; [16]): 4.15 (1.11) mg | Ae12, arithmetic mean (SD) (Urinary PK; [16]): 5.63 (1.28) mg | Ae24%, arithmetic mean (SD) (Urinary PK; [16]): 19.8% | CLR, arithmetic mean (SD) (Urinary PK; [16]): 127 (30.1) mL/min | CLR, geometric mean (%CV) (Urinary PK; [16]): 124 (24) mL/min | CLR, median (Urinary PK; [16]): 127 mL/min | Ae24%, arithmetic mean (SD) (Urinary PK; Western, single oral 30 mg, n=6, listed as Tofacitinib): 19.8 (4.11) % | percentage of unchanged tofacitinib excreted in urine (Urinary PK; over 24 hours after single‐dose administration, across doses and ethnicities): approximately 20% | drug accumulation upon repeat dosing ([2]; 15 mg BID): negligible drug accumulation | time to steady state plasma concentration ([2]; 15 mg BID for 5 days): ≤ 24 h | AUCinf, arithmetic mean (SD) ([2]; day 1 single dose 15 mg, n=6): 417 (133) ng ⋅ h/mL | AUCinf, geometric mean (%CV) ([2]; day 1 single dose 15 mg, n=6): 399 (32) ng ⋅ h/mL | Cmax, arithmetic mean (SD) ([2]; day 1 single dose 15 mg, n=6): 149 (50.6) ng/mL | Cmax, geometric mean (%CV) ([2]; day 1 single dose 15 mg, n=6): 141 (34) ng/mL | tmax, median (range) ([2]; day 1 single dose 15 mg, n=6): 0.75 (0.50‐1.00) h | t½, arithmetic mean (SD) ([2]; day 1 single dose 15 mg, n=6): 3.14 (0.672) h | AUCτ, arithmetic mean (SD) ([2]; day 1 single dose 15 mg, n=6): 403 (128) ng ⋅ h/mL | AUCτ, geometric mean (%CV) ([2]; day 1 single dose 15 mg, n=6): 387 (32) ng ⋅ h/mL | Cmax, arithmetic mean (SD) [2, 17]: 143 (45.9) ng/mL | Cmax, geometric mean (%CV) [2, 17]: 136 (32) ng/mL | tmax, median (range) [2, 17]: 0.75 (0.50‐1.00) h | t½, arithmetic mean (SD) [2, 17]: 3.28 (0.544) h | AUCτ, arithmetic mean (SD) [2, 17]: 457 (116) ng ⋅ h/mL | AUCτ, geometric mean (%CV) [2, 17]: 445 (25) ng ⋅ h/mL | Constipation, n (all causality) (Safety and tolerability; [18]): 1 | Hunger, n (all causality) (Safety and tolerability; [18]): 2 | Skin irritation, n (all causality) (Safety and tolerability; [18]): 1 | adverse events of moderate intensity: skin irritation, events (Safety and tolerability; Cohort B, single dose 15 mg, not considered related to study treatment): 1 | renal function (individual creatinine levels) following repeat administration (Safety and tolerability; Japanese, Cohort B, 15 mg BID): renal function remained unaffected | changes in vital signs or ECG measurements (Safety and tolerability; whole study): no clinically significant changes | clinically significant laboratory abnormalities (Safety and tolerability; whole study): no volunteers had clinically significant laboratory abnormalities | serious adverse events or deaths (Safety and tolerability; whole study, Cohorts A and B): No serious adverse events or deaths were reported | contribution of renal clearance to clearance [3]: approximately 30% | effect on glomerular filtration rate [4]: did not alter the glomerular filtration rate
